# From ChEMBL document CHEMBL4387775, “Minimum structural requirements for inhibitors of the zinc finger protein TRAF6” (Bioorg Med Chem Lett, 2019)
# Calls of active or inactive are those of the source. The rule behind the calls is not given here.
# Assays:
# [1] = Prodrug conversion in human HeLaS3 assessed as NpSH formation at 10 uM; type: ADME, cell-based; settings: hela s3, 10 µM
# [2] = target: T1, TNF receptor-associated factor 6 (Homo sapiens) (UniProt Q9Y4K3); assay: Inhibition of TRAF6 (unknown origin)-mediated NFkappaB activation expressed in human HeLaS3 cells harboring 3kappaB-tk-luc at 10 uM preincubated for 1 hr followed by Il1alpha-stimulation and measured after 3 hrs in presence of DTT by dual-luciferase reporter gene assay relative to control; type: cell-based
# T1 sequence (whole entry): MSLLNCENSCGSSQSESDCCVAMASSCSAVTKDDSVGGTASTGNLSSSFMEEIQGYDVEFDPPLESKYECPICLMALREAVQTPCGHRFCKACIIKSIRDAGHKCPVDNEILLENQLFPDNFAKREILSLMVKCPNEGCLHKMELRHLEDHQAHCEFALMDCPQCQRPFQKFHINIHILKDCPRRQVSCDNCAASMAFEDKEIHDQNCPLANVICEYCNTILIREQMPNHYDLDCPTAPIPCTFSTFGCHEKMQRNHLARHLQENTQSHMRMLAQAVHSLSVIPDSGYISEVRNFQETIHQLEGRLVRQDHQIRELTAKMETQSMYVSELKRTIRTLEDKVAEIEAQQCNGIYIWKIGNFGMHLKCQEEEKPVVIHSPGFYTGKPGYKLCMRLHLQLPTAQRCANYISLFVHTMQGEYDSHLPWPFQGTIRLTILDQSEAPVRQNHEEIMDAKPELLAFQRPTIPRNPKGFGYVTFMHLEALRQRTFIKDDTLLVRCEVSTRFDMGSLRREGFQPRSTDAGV
# How it was run: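 Cells co-transfected with 3κB-tk-luc and pRL-Luc (β-actin-driven renilla), cultured 1 day, then given compound (10 μM) plus DTT (30 μM) for 1 h before IL-1α (10 ng/mL) stimulation for 3 h. Dual-luciferase read-out: κB-firefly signal normalized to renilla, reported as relative NF-κB activity.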
# [3] = target: T1, TNF receptor-associated factor 6 (Homo sapiens); assay: Inhibition of TRAF6 (unknown origin)-mediated NFkappaB activation expressed in human HeLaS3 cells harboring 3kappaB-tk-luc at 10 uM preincubated for 1 hr followed by Il1alpha-stimulation and measured after 3 hrs by dual-luciferase reporter gene assay relative to control; type: cell-based
# How it was run: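 Cells co-transfected with 3κB-tk-luc (triple κB site driving firefly luciferase) and pRL-Luc (β-actin promoter driving renilla luciferase), cultured 1 day, given compound (10 μM) without DTT for 1 h, then stimulated with IL-1α (10 ng/mL) for 3 h. Lysates read by dual-luciferase assay; firefly signal normalized to renilla, expressed as relative NF-κB activity.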
# [4] = test system: HeLa S3; assay: Cytotoxicity against human HeLaS3 cells assessed as reduction in cell viability at 10 uM measured after 8 hrs in presence of DTT by MTT assay relative to control; type: functional
# How it was run: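 Cells treated with compound at 10 μM together with DTT (30 μM), incubated 8 h, then viability read by MTT assay; shown as activity relative to control.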
SMILES,Drug metabolism [1],inhibition [2],inhibition [3],Activity [4]
O=[N+]([O-])c1ccccc1SSc1ccccc1[N+](=O)[O-],Metabolite_Detected,–,–,–
SCCNCc1ccccn1,–,inactive,–,–
CN(C)c1ccnc(CNCCS)c1,–,inactive,–,–
O=[N+]([O-])c1ccccc1SSCCNCc1cccc(CNCCSSc2ccccc2[N+](=O)[O-])n1,Metabolite_Detected,84%,76%,–
O=C(CCCC[C@@H]1SC[C@@H]2NC(=O)N[C@@H]21)NCCCCCCOC(=O)Nc1cc(CNCCS)nc(CNCCS)c1,–,78%,–,–
CCCCCCCCCCCCOC(=O)Nc1cc(CNCCS)nc(CNCCS)c1,–,inactive,–,–

# Now from value to molecule, other results behind:
Drug metabolism [1],inhibition [2],inhibition [3],SMILES,Activity [4]
Metabolite_Detected,89%,80%,CN(C)c1cc(CNCCSSc2ccccc2[N+](=O)[O-])nc(CNCCSSc2ccccc2[N+](=O)[O-])c1,inactive
–,inactive,–,O=[N+]([O-])c1ccccc1S,24%
–,inactive,–,CC(C)=CCC/C(C)=C/CC/C(C)=C/COC(=O)Nc1cc(CNCCS)nc(CNCCS)c1,–
Metabolite_Detected,inactive,–,O=[N+]([O-])c1ccccc1SSCCNCc1cccc(CNCCSSc2ccccc2[N+](=O)[O-])c1,–
–,inactive,–,Sc1ccccc1NCc1ccccn1,–
